The nature of series [1]: fT>MIC in human adults with pulmonary tuberculosis at 600 mg administered once daily for 5 days. Format: functional. In short, it runs like this: (§1)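 Steady-state plasma profiles after the fifth 600 mg dose, given once or twice daily, were fitted with a one-compartment population model. Concentrations were corrected to free drug assuming 31% protein binding. MIC came from each patient's pretreatment sputum isolate, tested by Bactec 460 and on Middlebrook 7H-10 agar. The result is the percent of the dosing interval with free drug above MIC.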

Series [2] can be described thus: Elimination rate constant in human adults with pulmonary tuberculosis at 600 mg administered twice daily for 7 days. The series is classed as ADME, organism-based. The note with it: in vivo. In short, it runs like this:
(§2)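 Plasma was drawn at steady state, predose and at 1, 2, 4, 8, 12, 18 and 24 h, and stored at -80°C. Assay was validated HPLC with 0.5–30 μg/ml standards. A one-compartment population model (NPAG) gave median individual Bayesian estimates; other parameters came from standard equations.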

Series [3] can be described thus: Cmax in human adults with pulmonary tuberculosis at 600 mg administered twice daily for 5 days. More on the design: dose 600 mg. To be noted: in vivo. Format: ADME, organism-based. In short, it runs like this: as §2
A short description of series [4]: Apparent oral clearance in human adults with pulmonary tuberculosis at 600 mg administered daily for 7 days. Format: ADME, organism-based. To be noted: in vivo. In short, it runs like this: as §2
The nature of series [5]: Cmax in human adults with pulmonary tuberculosis at 600 mg administered daily for 7 days. The series is classed as ADME, organism-based. Further details: dose 600 mg. To be noted: in vivo. The gist of the method:
as §2

Series [6] has as its system Mycobacterium tuberculosis. Description: Antimicrobial activity against Mycobacterium tuberculosis in human adults with pulmonary tuberculosis at 600 mg administered daily for 7 days. To be noted: 168 h. The series is classed as functional.
Series [7] concerns Homo sapiens. Put plainly: Absorption rate constant in human adults with pulmonary tuberculosis at 600 mg administered daily for 7 days. Format: ADME, organism-based. The note with it: in vivo, 168 h. The gist of the method: (§3)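 Adults with pulmonary TB (once daily n=10, twice daily n=9) fasted overnight before the fifth morning dose. Plasma was drawn at steady state predose and 1, 2, 4, 8, 12, 18 and 24 h after dosing, stored at -80°C, and assayed by validated HPLC (standards 0.5–30 μg/ml). ka comes from a one-compartment NPAG population model fitted per regimen, reported as the median of individual Bayesian estimates.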

The nature of series [8]: Cmax in human adults with pulmonary tuberculosis at 600 mg administered once daily for 5 days. Format: ADME, organism-based. Further details: dose 600 mg. To be noted: in vivo. In short, it runs like this: as §2
The test system of series [9] is Homo sapiens. Description: Absorption rate constant in human adults with pulmonary tuberculosis at 600 mg administered twice daily for 7 days. The series is classed as ADME, organism-based. The note with it: in vivo, 168 h. The gist of the method:
as §3

A short description of series [10]: Elimination half life in human adults with pulmonary tuberculosis at 600 mg administered daily for 7 days. Format: ADME, organism-based. The note with it: in vivo, read-out: beta t1/2 (converted). In short, it runs like this:
as §2

Series [11] can be described thus: fT>MIC in human adults with pulmonary tuberculosis at 600 mg administered twice daily for 5 days. The series is classed as functional. The gist of the method: as §1
Series [12] can be described thus: Cmax in human adults with pulmonary tuberculosis at 600 mg administered twice daily for 7 days. The series is classed as ADME, organism-based. More on the design: dose 600 mg. To be noted: in vivo. In short, it runs like this:
as §2

Series [13] is described as follows: Tmax in human adults with pulmonary tuberculosis at 600 mg administered twice daily for 7 days. Format: ADME, organism-based. To be noted: in vivo. In short, it runs like this: as §2
The test system of series [14] is Mycobacterium tuberculosis. Put plainly: Antimicrobial activity against Mycobacterium tuberculosis in human adults with pulmonary tuberculosis at 600 mg administered twice for 7 days. The series is classed as functional. To be noted: 168 h.
The nature of series [15]: Elimination rate constant in human adults with pulmonary tuberculosis at 600 mg administered daily for 7 days. Format: ADME, organism-based. The note with it: in vivo. In short, it runs like this:
as §2

Series [16] is described as follows: Elimination half life in human adults with pulmonary tuberculosis at 600 mg administered twice daily for 7 days. The series is classed as ADME, organism-based. To be noted: in vivo, read-out: beta t1/2 (converted). In short, it runs like this:
as §2

Series [17] in a line: Tmax in human adults with pulmonary tuberculosis at 600 mg administered daily for 7 days. Format: ADME, organism-based. To be noted: in vivo. The gist of the method:
as §2

The nature of series [18]: Apparent oral clearance in human adults with pulmonary tuberculosis at 600 mg administered twice daily for 7 days. The series is classed as ADME, organism-based. To be noted: in vivo. The gist of the method: as §2

≈ marks a conversion by molar mass, not a printed value.

In general, Cmax refers to the highest concentration seen after dosing. Usually CL/F stands for the apparent clearance, not corrected for the fraction that reaches the circulation. As usually defined, the MIC is the smallest concentration in the dilution series that meets the test's criterion for growth inhibition. Usually Tmax stands for the time at which the peak concentration occurs.

`CC(=O)NC[C@H]1CN(c2ccc(N3CCOCC3)c(F)c2)C(=O)O1` [LINEZOLID]: the figures for the “fT>MIC” value in series [1] and in [11] were 62.8% and 100%, respectively. Also, the k el at 168 h in [2] and in series [15] was 5.56e-05 s⁻¹ throughout. Moreover, the Cmax was found to be 13400 ng/mL in series [3], 14900 ng/mL in series [5], 10300 ng/mL in series [8] and 19400 ng/mL in series [12]. For the same compound, the results for the CL/F in series [4] and in [18] were 118 mL/min and 80 mL/min, respectively. The MIC in series [6] came to 1 µg/mL (≈ 2.96 µM); in series [14], 0.5 µg/mL (≈ 1.48 µM). In addition, the ka in the series with Homo sapiens [7] is 1.5 h⁻¹; in the series on Homo sapiens [9] it was 2.7 h⁻¹. Moreover, the half-life in series [10] was 2.9 h; in [16] it was 4.6 h. For the same compound, the Tmax in series [13] is 1 h; in series [17], 1.5 h.

The values above are taken from ChEMBL document CHEMBL1649583 (Antimicrob Agents Chemother, 2009).
